As usually defined, the IC50 is the concentration that inhibits the measured activity by half. As usually defined, the bioavailability is dose-corrected exposure relative to a reference, in per cent. A word on the AUC: it is the area under the concentration-time curve, a measure of exposure. As usually defined, the Cmax is the peak of the concentration-time curve.

Series [1] has as its system HCT-15. The experiment in a line: Inhibition of human HCT-15 (human colon adenocarcinoma, MDR positive) cell growth. Format: functional, cell-based. The procedure, abridged:
(§1)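 Sulforhodamine B assay following the NCI protocol. HCT-15 and NCI-H460 cells were exposed to final concentrations of 10^-11 to 10^-4 M and grown for 48 h at 37 °C in 5% CO2. […] Cells were TCA-fixed and stained, dye was solubilized in Tris, and absorbance was read. IC50 came from nonlinear regression as the geometric mean of at least two independent runs.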

For series [2], the system named is NCI-H460. The experiment in a line: Inhibition of human NCI-H460 (human lung large cell carcinoma, MDR negative) cell growth. Format: functional, cell-based. Put shortly:
as §1

Series [3] is described as follows: Bioavailability. Format: ADME, organism-based. The note with it: eutheria, in vivo. Put shortly:
(§2)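 Two animals were used in each dosing group, each given 5 mg/kg either orally or iv. Plasma Cmax, oral AUC and bioavailability are the average of the two animals.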

A short description of series [4]: The oral Area under the plasma concentration curve(AUC) measured;when administered perorally. Format: ADME. The procedure, abridged:
as §2

Series [5] can be described thus: Maximum concentration of compound present in plasma measured. Format: ADME, organism-based. The procedure, abridged: as §2
The nature of series [6]: Oral bioavailability in dog. Format: ADME, organism-based, Canis lupus familiaris. The note with it: in vivo. Put shortly:
as §2

Series [7] can be described thus: Oral bioavailability in monkey. Format: ADME, organism-based. The note with it: primates, in vivo. The procedure, abridged: as §2
Series [8] in a line: Oral bioavailability in mouse. The settings on record: in vivo. Format: ADME, organism-based. Put shortly: as §2
Series [9] deals with Tubulin beta chain (Bos taurus, UniProt Q6B856). In words: Concentration needed to inhibit tubulin polymerization by 50%. Format: functional. The procedure, abridged: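 Microtubule protein was purified from bovine brain, or purified tubulin in glycerol was used. Tubulin, buffer and GTP were prechilled to 4 °C, then added to wells containing drug or solvent. Polymerization ran at 37 °C, with light scattering followed at 340 nm for 30 min. The degree of polymerization was taken from the AUC of the profile. IC50 came from nonlinear regression as the geometric mean of at least two independent runs.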

The nature of series [10]: The oral Area under the plasma concentration curve(AUC) measured;when administered as perorally. Format: ADME. The procedure, abridged: as §2

Molecules are shown by their SMILES.

Sequence of Tubulin beta chain (Q6B856 whole entry): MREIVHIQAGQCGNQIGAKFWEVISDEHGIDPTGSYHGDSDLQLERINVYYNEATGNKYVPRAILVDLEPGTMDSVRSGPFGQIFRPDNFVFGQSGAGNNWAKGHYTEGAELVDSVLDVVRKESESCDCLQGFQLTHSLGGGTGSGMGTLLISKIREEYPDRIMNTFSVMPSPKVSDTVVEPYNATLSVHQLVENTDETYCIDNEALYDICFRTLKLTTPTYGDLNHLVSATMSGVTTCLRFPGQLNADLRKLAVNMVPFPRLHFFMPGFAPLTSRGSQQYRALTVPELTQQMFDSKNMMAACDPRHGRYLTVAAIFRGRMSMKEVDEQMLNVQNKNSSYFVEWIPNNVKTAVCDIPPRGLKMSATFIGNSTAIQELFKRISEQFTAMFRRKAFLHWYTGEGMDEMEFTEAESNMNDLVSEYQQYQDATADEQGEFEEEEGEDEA

For the molecule `COc1cc(-n2cncc2-c2ccc(N)cc2)cc(OC)c1OC`, the IC50 in [1] was determined as 7260 nM; in [2] it was 8550 nM.
In series [3], `COc1cc(-c2ncn(C)c2-c2cc(Cl)c3c(ccn3C)c2)cc(OC)c1OC` gave a bioavailability of 10.2%. In series [4], this molecule came in with an AUC of 220 ng·h/mL. The Cmax in series [5] turned out to be 130 ng/mL. In addition, the IC50 in [1] and in [2] was 12 nM in each case.
Take `COc1ccc(-c2ccnn2-c2cc(OC)c(OC)c(OC)c2)cc1N`: the results for the IC50 in series [1] and in series [2] were 28 nM and 33 nM, respectively.
In the case of `COc1cc(-c2ncn(C)c2-c2ccc3ccn(C)c3c2)cc(OC)c1OC`, the bioavailability in [6] is 44.5%; in series [7], 12.5%; in series [8] it was 24.2%; in [3], 32%. The AUC in [4] is 461 ng·h/mL. For the same molecule, in series [5], the Cmax turned out to be 169 ng/mL. Further, the IC50 worked out at 20 nM in series [1], 2000 nM in series [9] and 32 nM in series [2].
As for `COc1cc(-c2[nH]cnc2-c2ccc3ccn(C)c3c2)cc(OC)c1OC`, the bioavailability in series [3] was 0.31%. Moreover, the AUC in series [4] stood at 14.2 ng·h/mL. The molecule also showed a Cmax in [5] of less than 10 ng/mL. Also, the results for the IC50 in series [1], in series [9] and in series [2] were 1.7 nM, 1100 nM and 1.8 nM, respectively.
Take `COc1cc(-c2ncn(C)c2-c2cc(F)c3c(ccn3C)c2)cc(OC)c1OC`: in series [3], the bioavailability amounted to 12.3%. Besides, in series [4], the AUC is 340 ng·h/mL. The molecule also showed a Cmax in series [5] of 209 ng/mL. Further, the IC50 in series [1] is 27 nM; in series [2], 23 nM.
As for `COc1cc(-c2ncoc2-c2ccc(N(C)C)cc2)cc(OC)c1OC`, the values for the half-inhibitory concentration (IC50) in series [1], in series [9] and in series [2] were 18 nM, 870 nM and 41 nM, respectively.
Consider `COc1cc(-c2[nH]cnc2-c2ccc(N(C)C)cc2)cc(OC)c1OC`, for which, in series [3], the bioavailability came out at 1.3%. In [4], this molecule yielded an exposure (AUC) of 16.2 ng·h/mL. The molecule further gave a Cmax in [5] of 15.1 ng/mL. The IC50 amounted to 4.4 nM in series [1], 3700 nM in series [9] and 2 nM in series [2].
With `COc1ccc(-c2[nH]cnc2-c2cc(OC)c(OC)c(OC)c2)cc1`, the IC50 stood at 7.8 nM in [1], 2800 nM in series [9] and 7.2 nM in series [2].
In series [3], `COc1cc(-c2cncn2-c2ccc(N(C)C)cc2)cc(OC)c1OC` came in with a bioavailability of 0.01%. In [5], this molecule registered a Cmax of less than 10 ng/mL. Further, the IC50 in [1] worked out at 333 nM; in series [9], 130000 nM; in [2], 589 nM.
As for `COc1ccc(-c2[nH]cnc2-c2cc(OC)c(OC)c(OC)c2)cc1F`, the IC50 in series [1] and in series [2] was 3.8 nM in each case.
On to `COc1cc(-n2cncc2-c2ccc(N(C)C)cc2)cc(OC)c1OC`, for which the IC50 in series [1] was 36 nM; in series [9], 23000 nM; in series [2], 79 nM.
The like results for `COc1cc(-c2ncoc2-c2ccc3c(ccn3C)c2)cc(OC)c1OC` were, in that order, 7.4 nM, 790 nM and 12 nM.
For `COc1ccc(-c2ncoc2-c2cc(OC)c3c(c2)OCO3)cc1N`, the IC50 worked out at 76 nM in series [1] and 53 nM in [2].
As for `COc1ccc(-c2[nH]cnc2-c2cc(OC)c(OC)c(OC)c2)cc1O`, the figures for the IC50 in series [1], in series [9] and in series [2] were 10 nM, 730 nM and 11 nM, respectively.
As to `COc1cc(-c2[nH]c(-c3ccoc3)nc2-c2ccc(N(C)C)cc2)cc(OC)c1OC`, the IC50 in series [1] worked out at 67 nM; in series [2], 190 nM.
Regarding `COc1cc(-n2cncc2-c2ccc3c(c2)CCN3C)cc(OC)c1OC`, the IC50 in series [1] turned out to be 58 nM; in series [9], 48000 nM; in series [2], 150 nM.
For `COc1ccc(-c2ocnc2-c2cc(OC)c(OC)c(OC)c2)cc1O`, the IC50 is 2.2 nM in series [1], 980 nM in [9] and 2.3 nM in [2].
The like results for `COc1ccc(-c2cncn2-c2cc(OC)c(OC)c(OC)c2)cc1N` were, in that order, 69 nM, 7700 nM and 63 nM.
`COc1ccc(-c2ncn(C)c2-c2cc(OC)c(OC)c(OC)c2)cc1N` came in with a bioavailability in [3] of 29.9%. In addition, in [4], the AUC came to 1500 ng·h/mL. The molecule further gave a Cmax in series [5] of 623 ng/mL. Further, the IC50 in [1] worked out at 79 nM; in series [2], 34 nM.
`COc1ccc(-c2[nH]cnc2-c2cc(OC)c(OC)c(OC)c2)cc1N` displayed a bioavailability in series [3] of 45%. The AUC in [4] was less than 218 ng·h/mL. Moreover, the Cmax in series [5] is less than 74 ng/mL. The IC50 in [1] was 8.1 nM; in [9] it was 680 nM; in series [2], 8.5 nM.
In series [3], `COc1ccc(-c2ncoc2-c2cc(OC)c(OC)c(OC)c2)cc1N` registered a bioavailability of 0%. Moreover, the IC50 in [1] worked out at 7.2 nM; in series [2], 11 nM.
With `COc1ccc(-c2ocnc2-c2cc(OC)c(OC)c(OC)c2)cc1N`, in series [3], the bioavailability was found to be 0.5%. In series [10], this molecule yielded an AUC of 12 ng·h/mL. The molecule further gave a Cmax in [5] of 22 ng/mL. Further, the IC50 in series [1] was 11 nM; in series [9], 920 nM; in series [2], 9.2 nM.
For the molecule `COc1ccc(-c2cncn2-c2cc(OC)c(OC)c(OC)c2)cc1O`, the IC50 in [1] turned out to be 89 nM; in [9] it was 7600 nM; in series [2], 61 nM.
Turning to `COc1ccc(-c2c(-c3cc(OC)c(OC)c(OC)c3)ncn2C)cc1N`, the bioavailability in series [6] came to 45.8%; in series [7], 91.2%; in series [8], 89.7%; in [3], 82.3%. In series [4], this molecule showed an AUC of 10800 ng·h/mL. In [5], this molecule displayed a Cmax of 3860 ng/mL. Also, the IC50 in [1] was found to be 220 nM; in series [9], 31000 nM; in series [2], 170 nM.
Consider `COc1ccc(-c2nc(C)oc2-c2cc(OC)c(OC)c(OC)c2)cc1O`, for which the IC50 amounted to 15 nM in series [1] and 35 nM in series [2].
The like results for `COc1cc(-c2nccnc2-c2ccc(N(C)C)cc2)cc(OC)c1OC` were, in that order, 303 nM and 707 nM.
Consider `COc1cc(-n2ccnc2-c2ccc(N(C)C)cc2)cc(OC)c1OC`, for which the values for the IC50 in series [1], in [9] and in [2] were 80 nM, 35000 nM and 270 nM, respectively.
With `COc1cc(-n2cncc2-c2ccc3c(ccn3C)c2)cc(OC)c1OC`, the values for the IC50 in [1], in series [9] and in series [2] were 14 nM, 1800 nM and 19 nM, respectively.
The like results for `COc1cc(-n2cncc2-c2ccc3[nH]ccc3c2)cc(OC)c1OC` were, in that order, 350 nM, 71000 nM and 540 nM.
Molecule `COc1cc(-c2c(-c3ccc4c(ccn4C)c3)ncn2C)cc(OC)c1OC` had a bioavailability in series [3] of 2.5%. This molecule also displayed an AUC in series [4] of 112 ng·h/mL. The peak level in series [5] (Cmax) was 70 ng/mL. In addition, the 50% inhibitory concentration (IC50) in [1] was 27 nM; in series [2] it was 51 nM.
